PLC-gamma1 inh = inhibitors of human phospholipase C gamma1; inhibition, % at 12.2 µM; 370,000 compounds, 0.84% hits; purified PLC-gamma1, fluorogenic substrate, fluorescence; in the data active = inhibition above about 9.5%
NRP1-CendR mod = NRP-1/CendR interaction modulation; AID 602438; 360,000 compounds, 0.85% hits; inhibition, % at 25 µM; FAM-RPARPAR peptide binding to NRP-1, fluorescence polarization; O14786;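 active = inhibition or corrected inhibition above about 18%, plus a signal ratio from 0.5 to 1.5, limit read from the data, passing the limit was not always enough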
Tn6 DDE FP = disrupts Tn6 cyclic peptide binding to fibrin D-Dimer-E complex. P02675. Fibrin DD(E) TRITC-Tn6 fluorescence polarization displacement. inhibition, % at 8.3 µM. 370,000 compounds, 0.21% hits. AID 720509;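 active = inhibition above a per-campaign cutoff: mean of compounds within control limits plus 3 SD, cut at about 15% in these data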;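 note: 0% = median of all compound wells on the plate and 100% = blocking peptide control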
PLC-beta3 inh = inhibitors of human phospholipase C beta3. Q01970. Purified PLC-beta3, fluorogenic substrate, fluorescence. inhibition, % at 12.2 µM. 370,000 compounds, 0.18% hits. AID 720704; in the data active = inhibition above about 11%;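 note: 0% = median of compound wells on plate and 100% = full blocker control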
DDE Tn7 FP inh = inhibitors of Tn7 peptide binding to human fibrin DD(E); P02675; FP displacement of FITC-Tn7 peptide from fibrin DD(E); 0% = median of compound wells per plate; inhibition, % at 8.3 µM; 370,000 compounds, 0.13% hits; AID 720508;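 active = inhibition above the mean of compounds falling within the control limits plus 3 SD of them, cut at about 14% in these data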;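 note: 0% = plate median of compound wells and 100% = 10 µM Aha-Tn7 peptide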
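Measure: % inhibition scaled between sample-field median and high-control FP; Test system: human fibrin DD(E); Quantity: 2 µM final DD(E) protein; Doses: one dose, 8.3 µM nominal; Schedule: compound with protein 10 min, then 3 h after probe, room temperature; Detection: fluorescence polarization; Medium: Tris buffer with calcium and detergent, pH 7.8.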
proKLK7 act = proKLK7 (human) activation, primary screen | purified proKLK7, EDANS-DABCYL substrate fluorescence; 100% is mature enzyme control, 0% vehicle | activation, % at 7 µM | 370,000 compounds, 0.9% hits | AID 652039;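 active = activation above the mean of all tested compounds plus 3 SD, computed per campaign excluding outliers beyond control limits, cut at about 13% in these data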
Tn7 DDE conf = DD(E)-Tn7 binding inhibition, FP confirmation. shares compounds with DDE Tn7 FP inh. FP displacement of TRITC-Tn7 peptide from DD(E); 0% set at plate's compound-well median. inhibition, % at 8.3 µM. 460 compounds, 5% hits. AID 720628;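 active = inhibition above the campaign cutoff, the mean of compounds within control limits plus 3 SD, cut at about 14% in these data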;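 note: 100% = median FP of high control wells holding Aha-Tn7 inhibitor peptide; displacers lower polarization since freed probe rises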
DDE Tn7 FP ctr = DD(E)-Tn7 binding inhibition, counter-screen; fibrin DD(E), TRITC-Tn7 probe displacement, fluorescence polarization; shares compounds with DDE Tn7 FP inh; 460 compounds, 3% hits; inhibition, % at 8.3 µM;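 active = inhibition above the cutoff, the mean of compounds lying between the control bounds plus 3 SD of those compounds, cut at about 17% in these data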;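 note: 0% = median of compound sample wells and 100% = excess unlabeled Aha-Tn7 peptide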
DDE Tn6 FP ctr = DD(E)-Tn6 binding inhibition, counter-screen; shares compounds with Tn6 DDE FP; Fibrin DD(E), TRITC-Tn6 fluorescence polarization displacement; 0% = median of compound wells, not DMSO; inhibition, % at 8.3 µM; 680 compounds, 2% hits;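 active = inhibition above the mean of test compounds lying between the control limits plus 3 SD of those, cut at about 14% in these data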;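 note: 0% = median of compound wells and 100% = wells with Aha-Tn7 blocking peptide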
DDE Tn6 confirm = confirmation of inhibitors of Tn6 binding to human fibrin DD(E). shares compounds with Tn6 DDE FP. FP displacement of TRITC-Tn6 peptide from DD(E); 0% = per-plate median of test wells. AID 720631. 680 compounds, 10% hits. inhibition, % at 8.3 µM;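 active = inhibition above the mean of compounds lying within the control limits plus 3 SD, cut at about 16% in these data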;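 note: 100% = high control wells holding a competing inhibitor peptide at 10 µM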
* = called active by the depositor; i = inactive; . = no result given. Hits are enriched below; roughly 3% of the tested compounds scored in any of these assays.

SMILES	PLC-gamma1 inh	NRP1-CendR mod	Tn6 DDE FP	PLC-beta3 inh	DDE Tn7 FP inh	proKLK7 act	Tn7 DDE conf	DDE Tn7 FP ctr	others
CN(C)c1ccc(C=Cc2nccc3ccccc23)cc1	i	140	131*	i	30*	1	2	54*	DDE Tn6 FP ctr=2;DDE Tn6 confirm=54*
COc1cc2c3c(c1)c(C1=NC(=S)NC1=O)c(O)n3C(C)(C)C=C2C	4	-1	-4	3	5	1	.	.
CCOC(=O)[C@]12CCCC=C1N(CCCOC)C(=O)[C@@H]2CC(=O)NCC12CC3CC(CC(C3)C1)C2	-1	.	4	3	8	0	.	.
COc1ccc(N(CC(=O)NCc2ccc3c(c2)OCO3)S(=O)(=O)c2ccc(O)c(C(=O)O)c2)cc1	-4	-9	2	-5	15*	0	-2	-9
COc1ccc2c(c1)CO[C@H]([C@H](O)COC(C)=O)[C@H]2/C=C/c1ccccc1	1	.	-5	-1	15*	1	10	5
Cc1c(O)nc2ccccn2c1=O	-5	-4	13	-11	14*	0	1	-3
CC1CCCCN1C(=O)COC(=O)Cc1c[nH]c2ccccc12 (configuration not stated)	-3	14	4	1	15*	1	2	0
COC/C=C/C1=CC2=CC(=O)C(C)(OC(=O)c3cnc4ccccc4n3)C(=O)C2=CN1C1CC1 (configuration not stated)	-7	-20	-1	-10	1	0	.	.
CCCCn1c(SCC(=O)Nc2nnc(C(C)C)s2)nc2c1c(=O)n(C)c(=O)n2C	2	-3	8	1	0	0	.	.
COc1ccc(Cc2nnc(N/N=C/c3ccc(N(C)C)cc3)[nH]c2=O)cc1OC	2	6	-12	-11	0	0	.	.
CC1=C(C(=O)OC(C)C)C(c2ccc3c(c2)OCO3)NC(=O)N1 (configuration not stated)	-2	-2	-6	-4	16*	0	3	-1
O=C(NC(=S)Nc1ccc(F)cc1)c1ccc2c(c1)OCCO2	-1	-8	-4	1	7	0	.	.
O=C1C=C(NNC(=O)c2ccncc2)CC(c2ccccc2)C1 (configuration not stated)	-97	-44	5	-140	29*	-3	-7	-15
C#Cc1ccc(NC(=O)C2(C)CCN2C(=O)c2ccccc2CCc2ccccc2)cc1 (configuration not stated)	-2	-3	2	-4	5	0	.	.
COc1ccc2[nH]cc(C(C)c3c[nH]c4ccccc34)c2c1 (configuration not stated)	-5	.	-4	-8	-6	0	.	.
CC(C)C(=O)N[C@@H]1c2ccccc2CC[C@@H]1OCc1ccccc1	-1	-7	5	-2	14*	0	0	-4
CC(=O)Nc1ccc(-c2csc(NCCc3ccccc3)n2)cc1	-7	-4	6	-13	17*	1	12	9
CCC(C)NC(=O)CSc1nnc(-c2cc(OC)c(OC)c(OC)c2)o1 (configuration not stated)	1	.	3	3	0	0	.	.
COC(=O)c1sc(S(=O)(=O)N2CCN(c3ccccc3)CC2)c(C(=O)OC)c1C	0	4	1	2	14*	0	-2	-6
Cc1cc(C)cc(OC(C)CCN2CCC(C(O)(c3ccccc3)c3ccccc3)CC2)c1 (configuration not stated)	4	.	4	2	3	0	.	.
CCOC(=O)NC(=O)/C(C#N)=C\Nc1sccc1C(=O)OC	-38	-13	16*	-35	17*	2	1	2	DDE Tn6 FP ctr=1;DDE Tn6 confirm=2
Fc1ccc(-c2ccc3c(n2)CCCN3Cc2ccccc2C(F)(F)F)cc1	-12	.	-4	-16	-4	-7	.	.
Cc1ccccc1-c1cccc2c3c([nH]c12)[C@@H]1C[C@H]2[C@@H](C(=O)N1CC3)[C@H](C)ON2C	-220	.	-3	-284	-2	-24	.	.
Cc1ccc(-n2c(-c3ccccc3)c[nH]c2=S)cc1	1	8	11	1	-3	0	.	.
CCc1ccccc1NC(=S)NC1CC2CCC(C1)N2Cc1ccc(F)cc1 (configuration not stated)	-2	-2	-11	4	14*	0	-3	-11
SMILES	PLC-gamma1 inh	NRP1-CendR mod	Tn6 DDE FP	PLC-beta3 inh	DDE Tn7 FP inh	proKLK7 act	Tn7 DDE conf	DDE Tn7 FP ctr	others
C[C@@H]1COc2cc(Br)ccc2S(=O)(=O)N1Cc1cn(CCC2OCCCO2)nn1	-1	.	1	-3	0	0	.	.
CCSC1=NSC2=NC(=O)/C(=C\c3coc4ccccc4c3=O)C(=N)N12	-161	124	-1	-186	-5	-2	.	.
O=C(Cc1ccccc1)NC1CCCc2c1cnn2-c1ccc(F)cc1F (configuration not stated)	3	.	0	-1	3	.	.	.
CCc1cc2c(=O)c(-c3nc4ccccc4[nH]3)coc2c(CN2CCCCC2C)c1O (configuration not stated)	-127	-11	-9	-191	2	-1	.	.
COC(=O)[C@]12C[C@H](CC(=O)N3CCOCC3)C(=O)N(CCc3ccc(OC)c(OC)c3)C1=C[C@H](COCc1ccccc1)O[C@@H]2C	3	.	6	-2	-3	0	.	.
CC[C@H]1OC(=O)[C@H](C)[C@@H](O[C@H]2C[C@@](C)(OC)[C@@H](O)[C@H](C)O2)C(C)[C@@H](O[C@@H]2O[C@H](C)C[C@H](N(C)C)[C@H]2O)[C@](C)(O)C[C@@H](C)CN(C)[C@H](C)[C@@H](O)[C@]1(C)O (some centres not stated)	0	.	9	-2	14*	0	5	5
Cc1ccccc1C(=O)NCC(C)NC(=O)c1ccccc1C (configuration not stated)	0	5	0	-4	14*	0	0	-2
Nc1cc(OC(=O)c2cccs2)nn1S(=O)(=O)c1ccccc1	0	-10	0	0	6	0	.	.
CCOC(=O)N1CCN(C(=O)C[C@H]2C[C@@]3(C(=O)OC)C(=C[C@H](C4CCCC4)O[C@@H]3C)N(CCC3=CCCCC3)C2=O)CC1	0	.	-5	2	2	0	.	.

From PubChem
